A selection: hits, their analogues and other compounds. The true share with any hit is near 3.7%.
hERG rescue: shields human hERG channel from block by proarrhythmic agents. Q12809. CHO-hERG, FluxOR thallium flux, dofetilide IC70 present. activation (rescue from dofetilide block), less the hit threshold, % at 10 µM. actives 0.51% (n = 310,000). AID 1511;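 active means activation above the mean of controls blocked by dofetilide plus 5 SD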;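 further: thallium influx through hERG after potassium depolarization seen as dye fluorescence rise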
KCNQ1 pot: human KCNQ1 channel potentiation or activation. P51787. actives 0.35% (n = 310,000). B-score at 10 µM. CHO-K1 KCNQ1, thallium flux FluxOR fluorescence; active compounds read high;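 active means fluorescence ratio B-score, a plate-corrected score, at least three library SD, with initial intensity B-score within 5 SD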
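Assay system: CHO-K1 cells stably expressing KCNQ1; Medium: assay buffer with matched DMSO; Also added: K+/Tl+ depolarizing stimulus; Dosing: single dose; Timing: dye 90 min, compound 20 min, room temperature; Measured by: kinetic FluxOR thallium fluorescence, 10-s 1-Hz baseline, 110-s post-stimulus read; Read-out: peak-minus-minimum fluorescence over initial fluorescence, negative-control normalized, B-scored.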
KCNK3 inh: human KCNK3 channel inhibition, primary screen; B-score at 10 µM; CHO-KCNK3 thallium flux, FluxOR fluorescence; active compounds read low; actives 0.84% (n = 340,000); O14649;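 active means B-score under library mean minus 4 SD, starting fluorescence ratio at most library mean plus 5 SD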;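 further: more negative B-score means stronger inhibition of thallium flux through KCNK3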
KCNQ1 inh: blocks the human KCNQ1 potassium channel | P51787 | CHO-K1 KCNQ1, FluxOR thallium flux fluorescence; active compounds read high | B-score at 10 µM | actives 1.3% (n = 310,000) | AID 2642;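 active means compounds whose thallium flux B-score, printed positive for inhibition, exceeds three library SD while starting fluorescence stays within three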;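 further: channel opened by potassium depolarization with thallium stimulus after 20 min compound exposure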
Kir21 block: Kir2.1 (mouse) channel inhibition | HEK293-Kir2.1, FluxOR thallium flux fluorescence; active compounds read low | B-score at 10 µM | actives 0.85% (n = 310,000) | AID 1672;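 active means fluorescence ratio B-score at or below minus 3 SD of library scores, with starting-brightness B-score within 2 SD, cut at about -4.2 in these data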;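 further: channel flux triggered by added potassium and thallium sulfate stimulus; B-score of peak minus minimum fluorescence over baseline after thallium stimulus; more negative B-score means stronger Kir2.1 block with less thallium influx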
Target sequence (P35561 whole entry, looked up): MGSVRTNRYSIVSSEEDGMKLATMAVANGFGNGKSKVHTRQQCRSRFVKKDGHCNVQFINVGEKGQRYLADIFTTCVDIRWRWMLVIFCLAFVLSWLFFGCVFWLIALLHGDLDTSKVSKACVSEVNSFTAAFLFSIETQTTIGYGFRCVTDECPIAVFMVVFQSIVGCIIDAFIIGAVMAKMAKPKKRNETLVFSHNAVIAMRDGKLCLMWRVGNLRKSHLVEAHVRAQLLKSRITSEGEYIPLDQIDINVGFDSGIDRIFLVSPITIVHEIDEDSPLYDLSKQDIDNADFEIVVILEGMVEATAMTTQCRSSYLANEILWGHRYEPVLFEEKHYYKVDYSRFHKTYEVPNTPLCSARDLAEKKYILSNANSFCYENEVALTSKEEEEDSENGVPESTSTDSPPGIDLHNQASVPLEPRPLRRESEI
KCNK9 inh: human KCNK9 channel inhibition | AID 488922 | HEK293 KCNK9, FluxOR thallium flux fluorescence; active compounds read low | Q9NPC2 | actives 1.2% (n = 310,000) | B-score at 10 µM;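 active means ratio B-score over 3 SD below the library mean, with starting fluorescence within 5 SD of its mean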;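 further: negative B-score means less thallium flux so channel inhibition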
Starred values were filed as active, the others as inactive.

`CCOC1(c2ccccc2)OC(=O)c2ccccc21` (stereo unspecified) gave hERG rescue -3, KCNQ1 pot inactive, KCNK3 inh inactive, KCNQ1 inh inactive, Kir21 block -1.3 and KCNK9 inh inactive.
Screening O=C(Nc1ccccc1Oc1ccccc1)c1ccccc1F returned hERG rescue -12, KCNQ1 pot inactive, KCNK3 inh inactive, KCNQ1 inh inactive, Kir21 block -0.44 and KCNK9 inh inactive.
For CC(C)(C)C(=O)Cn1c(=N)n(Cc2ccccc2Cl)c2ccccc21 the results were hERG rescue -8, KCNQ1 pot inactive, KCNK3 inh inactive, KCNQ1 inh inactive, Kir21 block -0.28 and KCNK9 inh inactive.
Screening CSc1ccc2c(c1)C(N1CCN(C)CC1)Cc1ccc(F)cc1S2 (stereo unspecified) returned hERG rescue -34, KCNQ1 pot inactive, KCNK3 inh inactive, KCNQ1 inh inactive, Kir21 block -3.1 and KCNK9 inh inactive.
CCn1c(=O)c(C(C)=O)nc2ccccc21 was read as hERG rescue -5, KCNQ1 pot inactive, KCNK3 inh inactive, KCNQ1 inh inactive, Kir21 block 0.2 and KCNK9 inh inactive.
For Cc1ccc(C(OCC(C)(C)C[N+](C)(C)C)c2ccccc2)cc1 (stereo unspecified) the results were hERG rescue -2, KCNQ1 pot inactive, KCNK3 inh inactive, KCNQ1 inh inactive, Kir21 block 0.33 and KCNK9 inh inactive.
For CC(=O)N1CCOc2ccc(S(=O)(=O)NCC3CCC(C(=O)Nc4ccc(C)cn4)CC3)cc21 (stereo unspecified) the results were hERG rescue -6, KCNQ1 pot inactive, KCNK3 inh inactive, KCNQ1 inh inactive, Kir21 block -0.18 and KCNK9 inh inactive.
`CCn1cc(C(=O)OCC(=O)OC2CC(C)CCC2C(C)C)c(=O)c2ccc(C)nc21` (stereo unspecified) gave hERG rescue -18, KCNQ1 pot inactive, KCNK3 inh -11*, KCNQ1 inh inactive, Kir21 block -2.9 and KCNK9 inh inactive.
`Cc1ccc(C(=O)OCC(=O)c2ccc(Br)cc2)cc1S(=O)(=O)N1CCOCC1` gave KCNK3 inh inactive.
For S=C(NCCC(c1ccccc1)c1ccccc1)Nc1ccccc1Cl the results were hERG rescue -16, KCNQ1 pot inactive, KCNK3 inh inactive, KCNQ1 inh 12*, Kir21 block -0.91 and KCNK9 inh inactive.
`O=C(CSCC(=O)N1CCOCC1)Nc1nc(-c2ccccc2)cs1` gave hERG rescue -7, KCNQ1 pot inactive, KCNK3 inh inactive, KCNQ1 inh inactive, Kir21 block -0.13 and KCNK9 inh inactive.
`O=C(Nc1cccc(C(F)(F)F)c1)C(Sc1ncnc2ccccc12)c1ccccc1` (stereo unspecified) gave hERG rescue -12, KCNQ1 pot inactive, KCNK3 inh inactive, KCNQ1 inh inactive, Kir21 block 0.93 and KCNK9 inh inactive.
`Cc1ccc2[nH]c3c(=O)n(CC(=O)NCCCN4CCN(c5ccc(F)cc5)CC4)ncc3c2c1` gave hERG rescue -8, KCNQ1 pot inactive, KCNK3 inh inactive, KCNQ1 inh inactive, Kir21 block 0.98 and KCNK9 inh inactive.
Screening Nn1c(SCC(=O)Nc2ccccc2Oc2ccccc2)nnc1C1CC1 returned KCNK3 inh inactive.
CCc1ccc2[nH]c(=O)c(CN(CCCN3CCOCC3)C(=O)Nc3cccc(Cl)c3)cc2c1 was read as hERG rescue -26, KCNQ1 pot inactive, KCNK3 inh inactive, KCNQ1 inh 6*, Kir21 block 0.65 and KCNK9 inh inactive.
For Cc1ccccc1CCN(C(=O)c1csnn1)C(C(=O)NC1CCCC1)c1ccncc1 (stereo unspecified) the results were hERG rescue -9, KCNQ1 pot inactive, KCNK3 inh inactive, KCNQ1 inh inactive, Kir21 block -0.06 and KCNK9 inh inactive.
`COC(=O)c1ccccc1NC(=S)N(Cc1ccc2c(c1)OCO2)Cc1cc2cc(C)ccc2[nH]c1=O` gave hERG rescue -9, KCNQ1 pot inactive, KCNK3 inh inactive, KCNQ1 inh inactive, Kir21 block 1.3 and KCNK9 inh inactive.
Screening O=C(CSc1ccc(-c2ccncc2)nn1)N1CCCCC1 returned hERG rescue -5, KCNQ1 pot inactive, KCNK3 inh inactive, KCNQ1 inh inactive, Kir21 block 1.2 and KCNK9 inh inactive.
Screening Cn1c(Sc2ccccc2Cl)c(C=O)c2ccccc21 returned hERG rescue -13, KCNQ1 pot inactive, KCNK3 inh inactive, KCNQ1 inh 11*, Kir21 block -1.4 and KCNK9 inh inactive.
Cc1cccc(S(=O)(=O)c2c(N)n(Cc3ccco3)c3nc4ccccc4nc23)c1 was read as hERG rescue -10, KCNQ1 pot inactive, KCNK3 inh inactive, KCNQ1 inh 6*, Kir21 block 0.03 and KCNK9 inh inactive.
Cc1cc(C)cc(C(=O)NC(CC(N)=O)c2ccc(N3CCCCCC3)c([N+](=O)[O-])c2)c1 (stereo unspecified) was read as hERG rescue -9, KCNQ1 pot inactive, KCNK3 inh inactive, KCNQ1 inh 7*, Kir21 block 1.4 and KCNK9 inh inactive.
Screening Fc1cc(Br)ccc1Nc1nc2ccccc2n2nnnc12 returned hERG rescue -11, KCNQ1 pot inactive, KCNK3 inh inactive, KCNQ1 inh inactive, Kir21 block 0.86 and KCNK9 inh inactive.
For COc1ccc(NC(=O)CSc2nc3ccccc3c(=O)n2CCCN2CCCCC2)c(OC)c1 the results were hERG rescue -6, KCNQ1 pot inactive, KCNK3 inh inactive, KCNQ1 inh inactive, Kir21 block -6.1* and KCNK9 inh inactive.
Screening CC(=O)c1ccc(N2CCN(C(=O)/C=C/c3ccc(S(=O)(=O)N4CCOCC4)cc3)CC2)cc1 returned hERG rescue -14, KCNQ1 pot inactive, KCNK3 inh inactive, KCNQ1 inh inactive, Kir21 block 0.78 and KCNK9 inh inactive.
For CC(=O)Nc1ccc(NC(=S)Nc2ccc(Br)cc2)cc1 the results were hERG rescue -14, KCNQ1 pot inactive, KCNK3 inh inactive, KCNQ1 inh 6*, Kir21 block -1.6 and KCNK9 inh inactive.
Screening CC(C)CCNC(=O)C1CCCCN1S(=O)(=O)c1ccc(F)cc1 (stereo unspecified) returned hERG rescue 5.0*, KCNQ1 pot inactive, KCNK3 inh inactive, KCNQ1 inh inactive, Kir21 block -0.06 and KCNK9 inh inactive.
Screening COc1ccc2oc(C(=O)N(Cc3ccco3)Cc3cccs3)c(C)c2c1 returned hERG rescue -17, KCNQ1 pot inactive, KCNK3 inh inactive, KCNQ1 inh 9*, Kir21 block -2.3 and KCNK9 inh inactive.
